Assay results: PubChem BioAssay AID651560 (Sanford-Burnham Center for Chemical Genomics, 2012)
The campaign covered roughly 360,000 compounds. About 820 (0.23%) were called active.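 Rule for the calls: active = compounds that cut the enzyme signal by at least half of the control window in the single-dose screen; inactive = the rest.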 The sample as a whole holds a higher share of actives than the screen did.

Molecular target: Low molecular weight phosphotyrosine protein phosphatase (Homo sapiens) (UniProt P24666)
Test: inhibition of human LMPTP-A enzyme – biochemical, fluorescence intensity, uHTS, primary screen (AID 651560);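 note: plate controls were DMSO wells with enzyme plus substrate for no effect and substrate without enzyme for full effect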
Settings: recombinant LMPTP-A, OMFP fluorogenic substrate, at 20 µM, hits give high values
Outline: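 Test system – LMPTP-A phosphatase enzyme · Quantity – 0.625 nM LMPTP-A final · Reagent – OMFP substrate, 400 µM final · Dosing – one test concentration per compound, 20 µM, with 3% DMSO overall · Timing – 50 min enzyme reaction at room temperature, protected from light · Detection – fluorescence intensity · Controls – substrate-only low control, DMSO enzyme-plus-substrate high control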

Sequence of Low molecular weight phosphotyrosine protein phosphatase (Homo sapiens) (P24666 whole entry, looked up): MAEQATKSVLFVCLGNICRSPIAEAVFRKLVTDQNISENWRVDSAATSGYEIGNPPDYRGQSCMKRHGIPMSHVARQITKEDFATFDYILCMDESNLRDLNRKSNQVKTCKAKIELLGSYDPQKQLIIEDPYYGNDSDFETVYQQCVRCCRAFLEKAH

Row | SMILES | inhibition
1 | Cc1c(CCC(=O)O)c(=O)oc2c(C)c(OCc3ccccc3Cl)ccc12 | 86.6% (active)
2 | O=C1c2ccccc2C(Nc2ccc3c(c2)OCCO3)N1Cc1ccco1 (stereo unspecified) | 0.866% (inactive)
3 | COc1cc(NC(=S)N2CCCC(C)C2)c(OC)cc1Cl (stereo unspecified) | 0.265% (inactive)
4 | CCCNC(=O)NC(=O)COC(=O)CC(NC(N)=O)c1ccc(Cl)cc1 (stereo unspecified) | -1.19% (inactive)
5 | CC(=O)c1ccccc1NC(=O)CC1(CC(=O)O)CCCCC1 | -1.06% (inactive)
6 | CCCN1C(=O)C(NS(=O)(=O)c2ccc(N)cc2)(C(F)(F)F)C(C(=O)OC)=C1C (stereo unspecified) | -1.38% (inactive)
7 | O=S(=O)(c1ccc(F)cc1)N1CCN(C(=S)NCc2ccco2)CC1 | 0.0562% (inactive)
8 | CCN(CC)CCNC(=O)c1sc2ncn(CC(=O)Nc3ccc(C)c(Cl)c3)c(=O)c2c1C | -0.286% (inactive)
9 | N#CCSc1nn(-c2ccc(F)cc2)c(=S)s1 | -0.858% (inactive)
10 | O=C(NNC(=O)c1ccc2ccccc2c1)c1ccc(Cl)cc1 | 49.6% (active)
11 | Cc1ncc([N+](=O)[O-])n1CCOC(=O)c1ccc(Br)cc1 | -0.676% (inactive)
12 | CCN(c1ccccc1)S(=O)(=O)c1cc2c(cc1C)n(C)c(=O)c(=O)n2C | 0.0122% (inactive)
13 | CCC(C)Cn1c(O)cc2nn(-c3nc4ccccc4s3)c(=O)c-2c1C (stereo unspecified) | 52.5% (active)
14 | Cc1[nH]c(N)nc(=S)c1CCCNc1ccccc1 | 4.94% (inactive)
15 | C#CCN(N(C)c1ncc(C(F)(F)F)cc1Cl)S(=O)(=O)c1ccc2ccccc2c1 | 5.44% (inactive)
16 | CCN(CC)C(=O)CS(=O)CC(=O)Nc1cc(OCCOC)c(Cl)cc1Cl (stereo unspecified) | -0.0342% (inactive)

Row | SMILES | inhibition
17 | COc1ccc2[nH]c(=O)c(-c3noc(-c4ccc(F)cc4)n3)cc2c1 | 48.8% (active)
18 | CCN1C(=O)C(=O)N(CC(=O)Nc2cc(C)ccc2C)C1=O | -0.207% (inactive)
19 | O=C(Nc1cccc(Cl)c1)C1CCCN(c2cnccn2)C1 (stereo unspecified) | -0.511% (inactive)
20 | CC(CO)NCC12CC3CC(CC(C3)C1)C2 (stereo unspecified) | -1.02% (inactive)
21 | COc1ccc(NC(=O)CN2C(=O)CSC2=O)cc1 | -1.92% (inactive)
22 | CNc1cnc(-c2cc(OC)c(OC)c(OC)c2)cn1 | 0.718% (inactive)
23 | Cc1ccc(S(=O)(=O)N2[C@@H](c3ccc(Br)cc3)C(C(=O)O)=C[C@H]2CC2CCCC2)cc1 | 0.284% (inactive)
24 | CN(CCC1CCOCC1)C(=O)CC1C(=O)NCCN1Cc1cccc(F)c1 (stereo unspecified) | -1.38% (inactive)
25 | C/C(=N\Nc1nc2ccccc2[nH]1)c1cccs1 | 1.27% (inactive)
26 | O=C(Nc1ccc(C2CC2(Cl)Cl)cc1)c1cccc([N+](=O)[O-])c1 (stereo unspecified) | 2.23% (inactive)
27 | CS(=O)(=O)c1ccc(C(=O)NNC(=O)c2cccs2)cc1 | -1.18% (inactive)
28 | CCOC(=O)N1CCN(Cc2nc3ccc([N+](=O)[O-])cc3c(=O)n2-c2cccc(OC)c2)CC1 | -0.855% (inactive)
29 | CCCCNC(=O)Cn1nc(C)c(S(=O)(=O)N2CCOCC2)c1C | -0.848% (inactive)
30 | COc1ccc(Cc2nnc(NC(=O)Cc3cccs3)s2)cc1 | 76.7% (active)
31 | CCN(c1ccc2c(c1)OCO2)S(=O)(=O)c1cc(Br)cc2c1N(C(=O)C1CC1)CC2 | 3.91% (inactive)
